In data set [1] the target is T1, Bifunctional epoxide hydrolase 2 (Homo sapiens, UniProt P34913).
T1 sequence (P34913 whole entry): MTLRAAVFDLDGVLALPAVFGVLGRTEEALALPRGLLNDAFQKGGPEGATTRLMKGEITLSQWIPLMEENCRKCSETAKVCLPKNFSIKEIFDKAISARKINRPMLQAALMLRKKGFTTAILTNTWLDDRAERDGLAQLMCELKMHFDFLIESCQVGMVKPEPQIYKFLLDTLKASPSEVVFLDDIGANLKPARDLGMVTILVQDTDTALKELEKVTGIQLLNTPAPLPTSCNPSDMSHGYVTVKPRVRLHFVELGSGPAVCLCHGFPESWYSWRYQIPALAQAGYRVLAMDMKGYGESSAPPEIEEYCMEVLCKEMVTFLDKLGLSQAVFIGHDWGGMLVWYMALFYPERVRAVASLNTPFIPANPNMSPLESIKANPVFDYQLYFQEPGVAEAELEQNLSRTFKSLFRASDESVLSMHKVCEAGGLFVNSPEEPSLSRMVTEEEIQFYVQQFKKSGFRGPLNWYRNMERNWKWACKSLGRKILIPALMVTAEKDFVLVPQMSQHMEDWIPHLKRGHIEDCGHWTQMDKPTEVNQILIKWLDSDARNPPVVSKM
Nature of the data set: Inhibitory concentration against human soluble epoxide hydrolase (sEH) at 0.24 uM.

The target of data set [2] is T2, Bifunctional epoxide hydrolase 2 (Mus musculus, UniProt P34914).
T2 sequence (P34914 whole entry): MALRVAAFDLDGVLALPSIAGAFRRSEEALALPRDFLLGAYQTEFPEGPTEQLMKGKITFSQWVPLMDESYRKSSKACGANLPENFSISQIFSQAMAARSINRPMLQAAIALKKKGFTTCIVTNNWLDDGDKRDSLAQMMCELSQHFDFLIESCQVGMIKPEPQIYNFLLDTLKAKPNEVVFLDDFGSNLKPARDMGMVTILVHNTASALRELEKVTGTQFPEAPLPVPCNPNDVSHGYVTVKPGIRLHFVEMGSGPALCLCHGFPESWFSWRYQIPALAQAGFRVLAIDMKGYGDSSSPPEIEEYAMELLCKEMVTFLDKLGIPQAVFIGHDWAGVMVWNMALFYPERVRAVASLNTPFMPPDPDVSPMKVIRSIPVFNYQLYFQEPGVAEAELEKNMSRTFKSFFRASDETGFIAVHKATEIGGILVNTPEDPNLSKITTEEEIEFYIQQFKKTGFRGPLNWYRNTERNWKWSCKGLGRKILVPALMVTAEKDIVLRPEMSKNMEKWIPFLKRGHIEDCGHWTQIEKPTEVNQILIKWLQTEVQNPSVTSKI
The data set is described as follows: Inhibitory concentration against mouse soluble epoxide hydrolase (sEH) at 0.12 uM. In outline: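 Recombinant murine enzyme, baculovirus-expressed, affinity-purified (≥97% pure). 0.12 μM enzyme preincubated with inhibitor 5 min at 30 °C in 0.1 M sodium phosphate pH 7.4 with 0.1 mg/mL BSA. Racemic 4-nitrophenyl-trans-2,3-epoxy-3-phenylpropyl carbonate added at 40 μM. 4-Nitrophenolate formation read at 405 nm over 1 min, 30 °C. Run in triplicate. IC50 regressed from ≥5 points, at least two on each side in the linear region.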

A short description of data set [3]: Solubility in sodium phosphate buffer 0.1M, pH 7.4 at 25 +/-1.5 degree C. The class given is physicochemical. The following applies: read-out: S. In outline:
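Excess solid added to 0.1 M sodium phosphate pH 7.4 at 25 ± 1.5 °C. Suspension equilibrated by 1 h sonication, then 24 h shaking. Centrifuged 5 min at 200g. Absolute amount of dissolved compound then calculated.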

The nature of data set [4]: Partition coefficient (logP). The class given is physicochemical. The following applies: octanol/water. Put shortly: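 Calculated, not measured: Crippen's method estimate.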

Values after ≈ are worked out from the molar mass of the structure shown.

In general, IC50 refers to the midpoint of a concentration-inhibition curve. Read a high IC50 as weaker potency in that assay. Take `O=C(CC1CCCCC1)Nc1ccccc1CO`: the 50% inhibitory concentration (IC50) in data set [1] and in data set [2] was above 100 µM throughout.

As to `O=C(Nc1ccccc1CO)NC1CCCCC1`, the IC50 in data set [1] and in data set [2] was above 100 µM each time.

Regarding `CCCCCOC(=O)CCCOC(=O)Oc1cccc(Cl)c1`, the half-inhibitory concentration (IC50) in data set [1] and in data set [2] was above 100 µM in each case.

Take `CCCCCOC(=O)CCCNC(=O)C12CC3CC(CC(C3)C1)C2`: the half-inhibitory concentration (IC50) in data set [1] came out at 9.4 µM; in data set [2], 2.8 µM.

What is called logP is the decadic logarithm of the partition coefficient of the neutral form, usually between octanol and water. As to `CCCCCCCCCCCC(=O)NC12CC3CC(CC(C3)C1)C2`, the solubility in data set [3] was determined as 0.42 µg/mL (≈ 1.26 µM). In addition, in data set [4] (read-out: logP), the logP is 5.52.

The molecule `COc1ccc(NC(=O)CC2CCCCC2)cc1` had a 50% inhibitory concentration (IC50) in data set [1] of 6.2 µM.

As to `CCCCCCCCCCNC(=O)CC12CC3CC(CC(C3)C1)C2`, the solubility in data set [3] was found to be 0.32 µg/mL (≈ 0.959 µM). For the same molecule, in data set [4] (read-out: logP), the logP was determined as 5.64.

Regarding `CCCCCOC(=O)CCCOC(=O)Cc1cccc(Cl)c1`, the IC50 in data set [1] and in data set [2] was above 100 µM each time.

Regarding `CCCCCOC(=O)CCCOC(=O)Nc1cccc(Cl)c1`, the half-maximal inhibitory concentration (IC50) in data set [1] is 25.2 µM; in data set [2], 17.4 µM.

In the case of `CCCCCOC(=O)CCCCC(=O)NC12CC3CC(CC(C3)C1)C2`, the solubility in data set [3] amounted to 15.1 µg/mL (≈ 43.2 µM). For the same molecule, the logP in data set [4] (read-out: logP) is 3.53.

As for `CCCCCCC(O)CCCNC(=O)NC12CC3CC(CC(C3)C1)C2` (configuration not stated), the concentration for half-maximal inhibition (IC50) in data set [1] stood at 0.13 µM; in data set [2], 0.05 µM.

Take `O=C(Cc1ccccc1CO)NC1CCCCC1`: the IC50 in data set [1] and in data set [2] was above 100 µM each time.

As to `CCCCCOC(=O)CCCNC(=O)NC12CC3CC(CC(C3)C1)C2`, the solubility in data set [3] was determined as 1.44 µg/mL (≈ 4.11 µM). In data set [4], this molecule showed a log partition coefficient (logP) of 2.77.

In the case of `CCCCCOC(=O)CCCNC(=O)Oc1cccc(Cl)c1`, the 50% inhibitory concentration (IC50) in data set [1] and in data set [2] was above 100 µM each time.

Take `CCCCCOC(=O)CCCNC(=O)CC12CC3CC(CC(C3)C1)C2`: the solubility in data set [3] was determined as 17.4 µg/mL (≈ 49.8 µM). Besides, the lipophilicity (logP) in data set [4] (read-out: logP) was determined as 3.66.

The molecule `CCCCCCCCCCNC(=O)NC12CC3CC(CC(C3)C1)C2` showed a half-inhibitory concentration (IC50) in data set [1] of 0.11 µM. In data set [3], the solubility turned out to be 0.5 µg/mL (≈ 1.49 µM). Moreover, in data set [4] (read-out: logP), the logP is 4.76.

The values above are taken from ChEMBL document CHEMBL1139516, “Optimization of amide-based inhibitors of soluble epoxide hydrolase with improved water solubility” (J Med Chem, 2005).
